Data taken from article PMC4969713 (Journal of Alzheimer's Disease, 2016).
Values joined by “and” are separate entries in the source; they are usually repeats but may differ in a detail not shown here. Identical values can stand only once. Counter-ions that a name gives are not always drawn. Like-named read-outs stand apart in the source and are kept apart here.

How the values were obtained:
5-HT7 receptor = 5-HT7 receptor (Homo sapiens, UniProt P34969); experiment: Radioligand binding competition, 5-HT7
Sequence of 5-HT7 receptor (P34969 whole entry): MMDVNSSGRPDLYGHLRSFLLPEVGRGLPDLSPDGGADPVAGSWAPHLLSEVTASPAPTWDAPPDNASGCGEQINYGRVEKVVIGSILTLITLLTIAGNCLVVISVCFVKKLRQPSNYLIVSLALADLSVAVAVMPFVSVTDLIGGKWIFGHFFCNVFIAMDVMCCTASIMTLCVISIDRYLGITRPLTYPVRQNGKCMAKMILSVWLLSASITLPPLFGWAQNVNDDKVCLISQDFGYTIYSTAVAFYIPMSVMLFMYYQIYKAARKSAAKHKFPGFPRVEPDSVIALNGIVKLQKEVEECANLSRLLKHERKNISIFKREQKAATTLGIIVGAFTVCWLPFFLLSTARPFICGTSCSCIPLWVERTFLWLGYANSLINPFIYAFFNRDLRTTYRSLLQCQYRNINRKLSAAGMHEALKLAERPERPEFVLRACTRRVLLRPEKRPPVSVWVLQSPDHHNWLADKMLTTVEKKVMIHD

sodium channel (Site 2) = experiment: Target panel binding, sodium channel
[1] = target: calcium channels of N type (Homo sapiens, UniProt Q00975); experiment: Target panel binding, calcium channel N type
[2] = target: norpinephrine transporter (Homo sapiens, UniProt P23975); experiment: Target panel binding, norpinephrine transporter
Sequence of norpinephrine transporter (P23975 whole entry): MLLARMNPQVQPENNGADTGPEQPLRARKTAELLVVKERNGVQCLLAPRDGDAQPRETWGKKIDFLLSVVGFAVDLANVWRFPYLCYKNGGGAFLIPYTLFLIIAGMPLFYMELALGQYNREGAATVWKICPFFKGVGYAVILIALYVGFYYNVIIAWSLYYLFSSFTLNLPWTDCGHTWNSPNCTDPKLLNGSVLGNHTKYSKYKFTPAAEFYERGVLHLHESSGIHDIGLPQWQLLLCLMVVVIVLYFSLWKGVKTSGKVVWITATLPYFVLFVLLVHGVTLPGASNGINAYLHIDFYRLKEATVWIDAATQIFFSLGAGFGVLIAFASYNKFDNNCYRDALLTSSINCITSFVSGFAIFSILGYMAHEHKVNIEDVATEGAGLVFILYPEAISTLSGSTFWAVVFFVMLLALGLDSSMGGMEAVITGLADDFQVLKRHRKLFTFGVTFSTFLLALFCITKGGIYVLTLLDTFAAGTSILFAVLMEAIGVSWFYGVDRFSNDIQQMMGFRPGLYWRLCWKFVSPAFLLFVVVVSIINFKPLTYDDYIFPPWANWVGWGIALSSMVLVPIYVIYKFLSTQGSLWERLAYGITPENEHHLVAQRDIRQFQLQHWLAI

H1 receptor = H1 receptor (Homo sapiens, UniProt P35367); experiment: Histamine-induced Ca2+ mobilization in SK-N-SH cells; type: cell-based
Sequence of H1 receptor (P35367 whole entry): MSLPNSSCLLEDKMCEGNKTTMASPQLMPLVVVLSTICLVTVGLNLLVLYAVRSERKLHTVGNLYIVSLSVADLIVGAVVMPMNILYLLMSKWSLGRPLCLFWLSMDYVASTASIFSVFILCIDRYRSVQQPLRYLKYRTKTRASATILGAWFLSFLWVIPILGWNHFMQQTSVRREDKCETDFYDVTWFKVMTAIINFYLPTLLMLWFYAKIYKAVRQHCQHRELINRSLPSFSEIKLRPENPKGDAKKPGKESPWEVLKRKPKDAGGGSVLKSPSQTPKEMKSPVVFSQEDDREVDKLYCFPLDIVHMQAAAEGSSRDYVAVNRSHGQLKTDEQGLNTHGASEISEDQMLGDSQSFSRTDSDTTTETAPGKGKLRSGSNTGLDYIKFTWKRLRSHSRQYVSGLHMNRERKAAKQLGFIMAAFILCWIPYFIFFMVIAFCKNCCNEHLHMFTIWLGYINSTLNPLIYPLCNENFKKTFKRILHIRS
Outline: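 SK-N-SH cells challenged with 10μM histamine; transient rise in intracellular free Ca2+ recorded as the response, with test compound examined for blockade of this histamine-evoked signal.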

[3] = target: human recombinant H2 receptors (Homo sapiens, UniProt P25021); experiment: Amthamine-induced cAMP accumulation in CHO-K1 cells; type: cell-based
Sequence of human recombinant H2 receptors (P25021 whole entry): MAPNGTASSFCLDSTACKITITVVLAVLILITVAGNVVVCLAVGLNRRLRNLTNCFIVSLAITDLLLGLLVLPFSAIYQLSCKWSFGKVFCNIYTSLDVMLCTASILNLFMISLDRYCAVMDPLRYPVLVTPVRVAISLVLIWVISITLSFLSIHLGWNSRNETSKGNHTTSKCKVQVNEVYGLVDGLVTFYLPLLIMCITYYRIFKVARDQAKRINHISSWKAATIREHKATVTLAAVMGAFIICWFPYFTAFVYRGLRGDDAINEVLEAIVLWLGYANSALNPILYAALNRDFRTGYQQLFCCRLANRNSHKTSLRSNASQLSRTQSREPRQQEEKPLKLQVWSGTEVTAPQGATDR
Outline: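 CHO-K1 cells exogenously expressing recombinant human H2 receptor were stimulated with 50 nM amthamine. Intracellular cAMP accumulation was registered, and blockade of this response by test compound was measured.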

[4] = Stability in murine blood plasma; type: in vitro ADME, mouse; settings: 30-min incubation, room temperature
[5] = Stability in monkey blood plasma; type: in vitro ADME; settings: 30-min incubation, room temperature
[6] = Metabolism in rat microsomes; type: in vitro ADME; settings: for Remaining quantity: AVN-101 1 μM, RLM
CYP2C8 = CYP2C8 (Homo sapiens, UniProt P10632); experiment: Metabolism by recombinant CYP2C8; type: in vitro ADME
Sequence of CYP2C8 (P10632 whole entry): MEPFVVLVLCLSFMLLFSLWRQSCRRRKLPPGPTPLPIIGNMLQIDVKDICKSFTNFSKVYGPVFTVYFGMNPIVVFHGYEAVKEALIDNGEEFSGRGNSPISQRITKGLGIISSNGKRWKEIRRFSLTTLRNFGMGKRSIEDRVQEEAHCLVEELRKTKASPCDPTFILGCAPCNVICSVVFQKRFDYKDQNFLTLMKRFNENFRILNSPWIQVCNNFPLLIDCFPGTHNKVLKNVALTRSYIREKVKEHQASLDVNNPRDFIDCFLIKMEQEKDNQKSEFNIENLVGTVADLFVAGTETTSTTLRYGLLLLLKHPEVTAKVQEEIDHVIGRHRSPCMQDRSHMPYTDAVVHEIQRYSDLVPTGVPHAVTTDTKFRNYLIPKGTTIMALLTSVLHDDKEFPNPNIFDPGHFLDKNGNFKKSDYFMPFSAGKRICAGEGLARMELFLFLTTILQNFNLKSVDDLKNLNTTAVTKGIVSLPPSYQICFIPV

CYP2C19 = CYP2C19 (Homo sapiens, UniProt P33261); experiment: Metabolism by recombinant CYP2C19; type: in vitro ADME
Sequence of CYP2C19 (P33261 whole entry): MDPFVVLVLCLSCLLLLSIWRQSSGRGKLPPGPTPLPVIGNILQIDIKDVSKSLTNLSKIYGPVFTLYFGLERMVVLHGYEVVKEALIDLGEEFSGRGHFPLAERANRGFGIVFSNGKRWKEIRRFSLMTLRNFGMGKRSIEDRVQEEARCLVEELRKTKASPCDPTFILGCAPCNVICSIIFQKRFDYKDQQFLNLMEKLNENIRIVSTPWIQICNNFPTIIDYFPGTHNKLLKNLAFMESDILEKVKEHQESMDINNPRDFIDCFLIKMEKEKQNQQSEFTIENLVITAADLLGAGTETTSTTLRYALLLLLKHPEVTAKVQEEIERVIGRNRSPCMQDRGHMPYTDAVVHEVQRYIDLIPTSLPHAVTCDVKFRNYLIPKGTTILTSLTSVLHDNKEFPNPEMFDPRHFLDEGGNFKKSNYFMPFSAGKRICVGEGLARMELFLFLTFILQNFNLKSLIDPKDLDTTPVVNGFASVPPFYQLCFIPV

[7] = Metabolism in human liver S9 fraction; type: in vitro ADME; settings: for half-life at 1 µM / half-life at 2 µM: human, liver S9 fraction
[8] = Pharmacokinetics in Rhesus monkeys; type: in vivo; settings: for AUC / Cmax / k el / half-life: rhesus monkey, in vivo; for k el: Kel
male BALB/c mice [9] = experiment: Elevated Plus-Maze; type: in vivo; settings: IP; Buspirone 5 mg/kg; M2 0.05, 0.5, 1.0, 5.0 mg/kg
Outline: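 Elevated plus-maze in mice. Read-outs were open/closed arm time ratio, open/closed visit ratio, defecations and total visits. Each treated group was compared with the placebo group by Student t-test.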

male BALB/c mice [10] = experiment: Elevated Platform test; type: in vivo; settings: IP; Lorazepam 0.05 mg/kg, AVN-101 0.2 mg/kg; initial 2 min
male Long Evans rats = experiment: Geller-Seifter conflict test; type: in vivo; settings: IV, 5 min before test
Outline: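 Male Long Evans rats were food-deprived for 24 h, with at least 5 per group. Test compound was given IV via tail vein 5 min before testing. The test ran two 30-min sessions, unpunished and punished (conflict), with lever presses counted. Results were expressed as relative change versus the vehicle group.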

[11] = test system: rhesus macaques (Macaca Mulatta); experiment: 30 days toxicity, monkeys; type: in vivo; settings: 5 mg/kg PO daily
hKvLQT1-hminK (IKs) = hKvLQT1-hminK (IKs) (Homo sapiens, UniProt P51787); experiment: Cardiac channel inhibition, IKs; type: cell-based
Sequence of hKvLQT1-hminK (IKs) (P51787 whole entry): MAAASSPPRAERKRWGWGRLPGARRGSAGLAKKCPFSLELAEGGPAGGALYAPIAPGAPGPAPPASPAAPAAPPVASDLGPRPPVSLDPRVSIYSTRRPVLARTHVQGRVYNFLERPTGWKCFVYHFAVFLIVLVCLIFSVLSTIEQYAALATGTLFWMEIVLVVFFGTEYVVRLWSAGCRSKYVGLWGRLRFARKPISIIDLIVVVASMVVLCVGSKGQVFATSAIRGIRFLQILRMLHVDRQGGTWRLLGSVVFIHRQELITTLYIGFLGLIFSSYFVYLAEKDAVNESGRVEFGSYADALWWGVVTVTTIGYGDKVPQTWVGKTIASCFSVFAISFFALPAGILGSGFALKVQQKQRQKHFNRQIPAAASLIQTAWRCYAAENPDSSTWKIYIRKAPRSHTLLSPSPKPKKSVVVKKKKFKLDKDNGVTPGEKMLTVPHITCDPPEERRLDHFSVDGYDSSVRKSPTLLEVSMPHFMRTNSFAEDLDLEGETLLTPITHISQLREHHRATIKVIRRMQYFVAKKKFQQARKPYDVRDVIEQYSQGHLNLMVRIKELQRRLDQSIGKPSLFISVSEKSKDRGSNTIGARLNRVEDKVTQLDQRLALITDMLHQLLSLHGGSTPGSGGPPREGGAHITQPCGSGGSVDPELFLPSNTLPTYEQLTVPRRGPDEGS

[12] = test system: Salmonella typhimurium strains: TA98, TA1535, and TA1537; experiment: Ames MPF test; type: cell-based; settings: AVN-101 highest concentration 50μM
Outline: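 Run per kit manual in the Ames MPF fluctuation format with histidine-dependent strains TA98, TA1535 and TA1537. Test compound reached a highest concentration of 50 μM. Strain-specific positive controls: 4-nitro-o-phenylenediamine 15 μg/mL (TA98), sodium azide 2 μg/mL (TA1535), 9-aminoacridine 50 μg/mL (TA1537). Reverse mutation rate recorded.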

hERG potassium channel = hERG potassium channel (Homo sapiens, UniProt Q12809); experiment: hERG single cell patch clamp in HEK cells
Sequence of hERG potassium channel (Q12809 whole entry): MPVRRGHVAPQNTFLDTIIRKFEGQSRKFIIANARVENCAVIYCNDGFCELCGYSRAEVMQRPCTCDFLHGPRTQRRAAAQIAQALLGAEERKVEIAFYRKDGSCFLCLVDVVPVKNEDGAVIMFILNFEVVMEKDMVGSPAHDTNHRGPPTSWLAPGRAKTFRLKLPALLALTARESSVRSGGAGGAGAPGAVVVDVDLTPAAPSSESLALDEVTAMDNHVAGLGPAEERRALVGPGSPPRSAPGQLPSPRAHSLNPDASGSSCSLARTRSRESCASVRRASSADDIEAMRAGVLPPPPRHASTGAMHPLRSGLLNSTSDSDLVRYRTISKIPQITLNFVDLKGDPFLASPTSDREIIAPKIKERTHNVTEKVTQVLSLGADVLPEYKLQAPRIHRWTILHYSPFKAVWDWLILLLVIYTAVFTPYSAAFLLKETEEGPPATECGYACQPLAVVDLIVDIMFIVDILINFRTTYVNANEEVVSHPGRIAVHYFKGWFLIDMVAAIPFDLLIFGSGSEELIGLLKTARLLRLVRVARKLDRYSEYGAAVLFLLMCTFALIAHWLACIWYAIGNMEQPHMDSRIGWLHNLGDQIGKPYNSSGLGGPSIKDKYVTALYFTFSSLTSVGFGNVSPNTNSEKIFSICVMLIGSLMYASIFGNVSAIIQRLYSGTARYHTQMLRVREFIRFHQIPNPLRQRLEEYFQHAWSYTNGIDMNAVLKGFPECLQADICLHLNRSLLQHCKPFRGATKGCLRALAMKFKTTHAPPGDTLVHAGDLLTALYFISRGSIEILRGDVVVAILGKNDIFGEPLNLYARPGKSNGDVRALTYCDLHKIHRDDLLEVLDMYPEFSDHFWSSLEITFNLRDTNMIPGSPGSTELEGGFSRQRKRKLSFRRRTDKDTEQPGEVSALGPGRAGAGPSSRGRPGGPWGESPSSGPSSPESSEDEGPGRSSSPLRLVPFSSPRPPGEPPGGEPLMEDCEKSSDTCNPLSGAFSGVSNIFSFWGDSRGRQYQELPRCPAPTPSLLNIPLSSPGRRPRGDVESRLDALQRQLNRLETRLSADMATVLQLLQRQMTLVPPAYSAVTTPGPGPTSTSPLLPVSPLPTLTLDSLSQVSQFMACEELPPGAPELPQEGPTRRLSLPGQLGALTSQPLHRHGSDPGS

[13] = iv, 2 mg/kg, monkey 34887, IV 2 mg/kg
[14] = iv, 2 mg/kg, monkey 35188, IV 2 mg/kg
[15] = po, 10 mg/kg, Mean, PO 10 mg/kg
[16] = po, 10 mg/kg, monkey 34920, PO 10 mg/kg
[17] = po, 10 mg/kg, monkey 35189, PO 10 mg/kg

Cc1ccc2c(c1)c1c(n2CCc2ccccc2)CCN(C)C1 [AVN-101, 2,8-dimethyl-5-penethyl-2,3,4,5-tetra-hydro-1h-pyrido[[4,3-B]]indole hydrochloride]
IC50 (5-HT7 receptor): 0.28 nM
affinity higher than SB-742457 (5-HT7 receptor): ~4 orders of magnitude
binding (sodium channel (Site 2)): does not bind
binding [1]: does not bind
binding [2]: does not bind
receptor activation (H1 receptor): activated neither H1 nor H2 receptors
blockade of agonist-induced cell response (H1 receptor; 10μM histamine, Ca2+ mobilization): effectively blocked
receptor activation [3]: activated neither H1 nor H2 receptors
blockade of agonist-induced cell response ([3]; 50 nM amthamine, cAMP accumulation): effectively blocked
residual amount of original compound [4]: 16%
residual amount of original compound [5]: 45%
k el ([6]; 1μM): 0.352
Remaining quantity ([6]; 7.9 min): <1%
Remaining quantity ([6]; 30 min): <1%
half-life at 1 µM ([6]; rat, liver microsomes): 1.97 min
k el at 1 μM ([6]; rat, liver microsomes): 0.00558 s⁻¹
microsomal CLint at 1 µM ([6]; rat, liver microsomes): 703 µL/min/mg
remaining at 0.5 h, 2 µM (CYP2C8): 118%
remaining at 0.5 h, 2 µM (CYP2C19): 1%
half-life at 1 µM ([7]; T1/2, +NADPH+UDPGA): 0.437 h
half-life at 2 µM ([7]; T1/2, +NADPH+UDPGA): 0.982 h
half-life at 1 µM ([7]; T1/2, +NADPH): 0.413 h
half-life at 2 µM ([7]; T1/2, +NADPH): 1.45 h
metabolism with UDPGA only ([7]; phase 2 co-factor UDPGA only): no metabolism
Fabs ([8]; PO 10 mg/kg vs IV 2 mg/kg, mean): 15.3%
AUC ([8]; iv, 2 mg/kg, AUC0 ⟶t, Mean, IV 2 mg/kg): 426 ng·h/mL
AUC ([8]; iv, 2 mg/kg, AUC0 ⟶t, monkey 34887, IV 2 mg/kg): 356 ng·h/mL
AUC ([8]; iv, 2 mg/kg, AUC0 ⟶t, monkey 35188, IV 2 mg/kg): 496 ng·h/mL
AUC ([8]; iv, 2 mg/kg, AUC0 ⟶∞, Mean, IV 2 mg/kg): 792 ng·h/mL
AUC ([8]; iv, 2 mg/kg, AUC0 ⟶∞, monkey 34887, IV 2 mg/kg): 388 ng·h/mL
AUC ([8]; iv, 2 mg/kg, AUC0 ⟶∞, monkey 35188, IV 2 mg/kg): 1200 ng·h/mL
Cmax ([8]; iv, 2 mg/kg, Mean, IV 2 mg/kg): 324 ng/mL
Cmax [8, 13]: 304 ng/mL
Cmax [8, 14]: 345 ng/mL
k el ([8]; iv, 2 mg/kg, Mean, IV 2 mg/kg): 0.000208 s⁻¹
k el [8, 13]: 0.000347 s⁻¹
k el [8, 14]: 7.17e-05 s⁻¹
half-life ([8]; iv, 2 mg/kg, T1/2, Mean, IV 2 mg/kg): 1.63 h
half-life ([8]; iv, 2 mg/kg, T1/2, monkey 34887, IV 2 mg/kg): 0.55 h
half-life ([8]; iv, 2 mg/kg, T1/2, monkey 35188, IV 2 mg/kg): 2.7 h
AUC ([8]; po, 10 mg/kg, AUC0 ⟶t, Mean, PO 10 mg/kg): 360 ng·h/mL
AUC ([8]; po, 10 mg/kg, AUC0 ⟶t, monkey 34920, PO 10 mg/kg): 321 ng·h/mL
AUC ([8]; po, 10 mg/kg, AUC0 ⟶t, monkey 35189, PO 10 mg/kg): 398 ng·h/mL
AUC ([8]; po, 10 mg/kg, AUC0 ⟶∞, Mean, PO 10 mg/kg): 606 ng·h/mL
AUC ([8]; po, 10 mg/kg, AUC0 ⟶∞, monkey 34920, PO 10 mg/kg): 637 ng·h/mL
AUC ([8]; po, 10 mg/kg, AUC0 ⟶∞, monkey 35189, PO 10 mg/kg): 575 ng·h/mL
Cmax [8, 15]: 66 ng/mL
Cmax [8, 16]: 53 ng/mL
Cmax [8, 17]: 79 ng/mL
k el [8, 15]: 3.67e-05 s⁻¹
k el [8, 16]: 2.67e-05 s⁻¹
k el [8, 17]: 4.5e-05 s⁻¹
half-life ([8]; po, 10 mg/kg, T1/2, Mean, PO 10 mg/kg): 5.77 h
half-life ([8]; po, 10 mg/kg, T1/2, monkey 34920, PO 10 mg/kg): 7.3 h
half-life ([8]; po, 10 mg/kg, T1/2, monkey 35189, PO 10 mg/kg): 4.25 h
anxiolytic effect (open/closed arm time and visits, defecations) (male BALB/c mice [9]): clear anxiolytic effects
duration of freezing behavior (male BALB/c mice [10]): significantly reduced duration of the freezing behavior
activity during unpunished rewards session (male Long Evans rats): no effect observed
activity during punished conflict rewards session (male Long Evans rats; compared to vehicle): significantly increased
signs of toxicity [11]: did not show any signs of toxicity
IC50 (hKvLQT1-hminK (IKs)): 22500 nM
inhibition at 31.6 µM (hKvLQT1-hminK (IKs); read-out: % Inhibition at 31.6μM): 55%
mutagenicity (reverse mutation rate) [12]: produced no mutagenesis
Blood plasma concentration (Dogs (beagles); 0.05 mg/kg IV infusion): 140 nM and 140 ± 20 nM
femoral SBP, down (Dogs (beagles); 0.5 mg/kg): 13%
Blood plasma concentration (Dogs (beagles); 0.5 mg/kg IV infusion): 990 nM and 990 ± 40 nM
femoral SBP, down (Dogs (beagles); 0.5 mg/kg, p < 0.05): 17 mm Hg
femoral SBP, down (Dogs (beagles); 2 mg/kg): 16%
Blood plasma concentration (Dogs (beagles); 2 mg/kg IV infusion): 3280 nM and 3280 ± 300 nM
shortening of QT (Dogs (beagles); 2.0 mg/kg, at 30 min): 15%
shortening of QTcV (Dogs (beagles); 2.0 mg/kg, at 30 min): 8%
femoral SBP, down (Dogs (beagles); 2 mg/kg, p < 0.05): 21 mm Hg
HR, up (Dogs (beagles); 10 mg/kg): 164%
aortic DBP, down (Dogs (beagles); 10 mg/kg): 13%
femoral BF, up (Dogs (beagles); 10 mg/kg): 27%
femoral DBP, down (Dogs (beagles); 10 mg/kg): 17%
femoral SBP, down (Dogs (beagles); 10 mg/kg): 11%
left ventricular DBP, down (Dogs (beagles); 10 mg/kg): 40%
reduction in QT (Dogs (beagles); 10.0 mg/kg): 30%
reduction in QTcV (Dogs (beagles); 10.0 mg/kg): 13%
Blood plasma concentration (Dogs (beagles); 10 mg/kg IV infusion): 11100 nM and 11100 ± 2150 nM
HR, up (Dogs (beagles); 10 mg/kg, p < 0.001): 118 bpm
aortic DBP, down (Dogs (beagles); 10 mg/kg, p < 0.05): 9 mmHg
femoral BF, up (Dogs (beagles); 10 mg/kg, p < 0.05): 35 mL/min
femoral DBP, down (Dogs (beagles); 10 mg/kg, p < 0.05): 12 mm Hg
left ventricular DBP, down (Dogs (beagles); 10 mg/kg, p < 0.05): 2 mmHg
femoral SBP, down (Dogs (beagles); 10 mg/kg, p > 0.05): 15 mm Hg
IC50 (hERG potassium channel): 580 nM
